# Results gathered from unrelated publications.
# Lines come from different studies, so protocols differ.
# Observed: cell growth or viability
Compound,cell line,test,conditions,measurement,value
COc1cccc2c1C(=O)c1c(O)c3c(c(O)c1C2=O)C[C@@](O)(C(=O)CO)C[C@@H]3O[C@H]1C[C@H](N)[C@H](O)[C@H](C)O1,SK-OV-3,,48 h,IC50,1.2 mg/L
Cc1cc(N(CCOS(C)(=O)=O)CCOS(C)(=O)=O)ccc1C=O,SN12K1,,,IC50,0.79 mg/L
O=c1c2ccccc2nc(S)n1-c1ccccc1,HCT-116,LDH,"200 µg/mL, 24 h",viability,73.5%
CC1=C(O)C(=O)C=C2C1=CC=C1[C@@]2(C)CC[C@@]2(C)[C@@H]3C[C@](C)(C(=O)OCCCn4cc(C=O)c5ccccc54)CC[C@]3(C)CC[C@]12C,AGS,MTT,48 h,IC50,0.32 µM
CC[C@@]1(OC(=O)[C@H](C)N)C(=O)OCc2c1cc1n(c2=O)Cc2cc3cc4c(cc3nc2-1)OCO4,HCT-116,MTT,,IC50,0.08 µM
Cc1c(Cc2cccc(N(C)S(=O)(=O)CCCNCCCC(=O)N3CCN(c4ccc(Nc5c(C(N)=O)cnc6ccc(-c7cnc8ccccc8c7)cc56)cc4C(F)(F)F)CC3)c2)c(=O)oc2cc(OC(=O)N(C)C)ccc12,HCT-116,CCK-8,,GI50,5.47 µM
CN[C@@H]1C[C@H]2O[C@@](C)([C@@H]1OC)n1c3ccccc3c3c4c(c5c6ccccc6n2c5c31)C(=O)NC4,SHP77,MTT,,IC50,0.016 µM
CC[C@H](C)[C@H](N)C(=O)O[C@]1(CC)C(=O)OCc2c1cc1n(c2=O)Cc2cc3cc4c(cc3nc2-1)OCO4,HCT-116,MTT,,IC50,0.064 µM
Cc1cc(N(CCO)CCO)ccc1C(=O)O,SN12K1,,,IC50,> 10 mg/L
Cc1cccc2c(CNCC3(N4CCCC4)COC3)c[nH]c12,U-87 MG,,"30 µM, 48 h",viability,3.42%
COc1cc2c(c3c1C(=O)C[C@@H](c1ccccc1)O3)[C@H]1[C@@H](O2)OC(C)(C)[C@@H]1OC(C)=O,Raji,MTS,72 h,IC50,> 10 µM
CC[C@@]1(OC(=O)CN)C(=O)OCc2c1cc1n(c2=O)Cc2cc3cc4c(cc3nc2-1)OCO4,HCT-116,MTT,,IC50,0.025 µM
C=CC(=O)Nc1cc(Nc2nccc(-c3cn(C)c4ccccc34)n2)c(OC)cc1N(C)CCN(C)C,PC-9,,72 h,IC50,0.008 µM
COc1c2ccoc2cc2oc(=O)ccc12,HCT-116,WST-1,48 h,IC50,29 µM
